{
  "source": "ChEMBL document CHEMBL3576866",
  "about": "“Discovery of a Cyclic Boronic Acid β-Lactamase Inhibitor (RPX7009) with Utility vs Class A Serine Carbapenemases” (J Med Chem, 2015)",
  "key": {"[1]": {"molecular_target": "Beta lactamase TEM-1 (Klebsiella pneumoniae) (UniProt Q7B899)", "sequence (Q7B899 as listed by the source)": "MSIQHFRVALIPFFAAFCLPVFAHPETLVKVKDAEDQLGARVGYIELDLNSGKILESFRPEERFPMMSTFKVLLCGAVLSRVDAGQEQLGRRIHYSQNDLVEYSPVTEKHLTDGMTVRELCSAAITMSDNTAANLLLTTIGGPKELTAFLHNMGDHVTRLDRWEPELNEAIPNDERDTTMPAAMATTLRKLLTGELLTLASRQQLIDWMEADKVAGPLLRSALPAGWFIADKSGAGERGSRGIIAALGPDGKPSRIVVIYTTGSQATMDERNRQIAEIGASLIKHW", "experiment": "Inhibition of Klebsiella pneumoniae KP1004 TEM-1 assessed as meropenem MIC at 4 ug/ml by broth microdilution method", "in_short": "(§1)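 CLSI broth microdilution (M07-A9, 2012) MIC of the carbapenem against clinical serine carbapenemase-producing strain, tested alone and with the inhibitor held at a fixed 4 μg/mL.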"}, "[2]": {"molecular_target": "Carbapenem-hydrolyzing beta-lactamase KPC (Klebsiella oxytoca) (UniProt Q848S6)", "sequence (Q848S6 whole entry)": "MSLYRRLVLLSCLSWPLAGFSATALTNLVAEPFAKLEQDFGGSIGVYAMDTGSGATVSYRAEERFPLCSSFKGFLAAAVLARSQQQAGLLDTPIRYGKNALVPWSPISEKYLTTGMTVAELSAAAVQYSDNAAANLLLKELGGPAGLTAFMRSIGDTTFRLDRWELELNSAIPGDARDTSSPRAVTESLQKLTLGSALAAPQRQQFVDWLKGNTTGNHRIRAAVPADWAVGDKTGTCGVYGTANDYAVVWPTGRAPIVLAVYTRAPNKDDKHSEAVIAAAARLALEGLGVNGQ", "experiment": "Inhibition of Klebsiella oxytoca KX1017 KPC-2 assessed as meropenem MIC at 4 ug/ml by broth microdilution method", "in_short": "as §1"}, "[3]": {"tested_on": "Enterobacter cloacae", "experiment": "Inhibition of Enterobacter cloacae ECL1058 SHV-11 assessed as meropenem MIC at 4 ug/ml by broth microdilution method"}, "[4]": {"tested_on": "Klebsiella pneumoniae", "experiment": "Inhibition of Klebsiella pneumoniae KP1087 CTX-M-15 assessed as meropenem MIC at 4 ug/ml by broth microdilution method", "in_short": "as §1"}, "[5]": {"molecular_target": "Beta-lactamase (Klebsiella pneumoniae) (UniProt Q93LQ9)", "sequence (Q93LQ9 as listed by the source)": "as the sequence (Q848S6 whole entry) above", "experiment": "Inhibition of Klebsiella pneumoniae KP1084 KPC-3 assessed as meropenem MIC at 4 ug/ml by broth microdilution method", "in_short": "as §1"}, "[6]": {"molecular_target": "Tissue-type plasminogen activator (Homo sapiens, UniProt P00750)", "sequence (P00750 whole entry)": "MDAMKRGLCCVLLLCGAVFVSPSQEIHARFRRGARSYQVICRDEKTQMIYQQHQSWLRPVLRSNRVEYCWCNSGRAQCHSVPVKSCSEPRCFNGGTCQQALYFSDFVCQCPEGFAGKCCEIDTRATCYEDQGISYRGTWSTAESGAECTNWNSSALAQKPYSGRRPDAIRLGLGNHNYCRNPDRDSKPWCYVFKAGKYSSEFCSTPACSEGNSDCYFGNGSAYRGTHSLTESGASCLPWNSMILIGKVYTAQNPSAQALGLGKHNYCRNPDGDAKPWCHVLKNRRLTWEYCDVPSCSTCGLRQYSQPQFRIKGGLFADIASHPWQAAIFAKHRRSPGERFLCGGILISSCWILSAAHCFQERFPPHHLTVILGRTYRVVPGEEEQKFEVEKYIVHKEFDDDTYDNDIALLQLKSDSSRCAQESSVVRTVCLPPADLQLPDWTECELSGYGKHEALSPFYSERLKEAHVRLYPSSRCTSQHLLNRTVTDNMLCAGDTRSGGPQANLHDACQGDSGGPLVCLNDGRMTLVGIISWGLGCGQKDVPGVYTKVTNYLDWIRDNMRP", "experiment": "Inhibition of tissue plasminogen activator (unknown origin) using GK-pNA as substrate preincubated for 10 mins followed by substrate addition measured for 30 mins by spectrophotometric analysis", "in_short": "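Tissue plasminogen activator (commercial) in 30 mM Tris-HCl, pH 8.5, 30 mM imidazole, 130 mM NaCl. Incubated with inhibitor at several concentrations for 10 min at 37 °C. GK-pNA (listed at 100 μM) was added and absorbance followed for 30 min. Rates were relative to a no-treatment control; IC50 is the concentration giving 50% inhibition.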"}, "[7]": {"molecular_target": "Chymase (Homo sapiens, UniProt P23946)", "sequence (P23946 whole entry)": "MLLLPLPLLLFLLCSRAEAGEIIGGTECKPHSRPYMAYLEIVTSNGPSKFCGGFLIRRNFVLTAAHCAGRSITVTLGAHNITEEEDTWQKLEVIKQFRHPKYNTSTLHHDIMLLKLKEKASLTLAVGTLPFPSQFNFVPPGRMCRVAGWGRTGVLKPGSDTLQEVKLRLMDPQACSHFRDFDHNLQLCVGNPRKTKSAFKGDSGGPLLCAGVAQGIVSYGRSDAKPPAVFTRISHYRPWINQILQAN", "experiment": "Inhibition of chymase (unknown origin) using Suc-AAPF-AMC as substrate preincubated for 10 mins followed by substrate addition measured for 30 mins by spectrophotometric analysis", "in_short": "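Commercial chymase in 100 mM Tris, pH 8.0, 2 M NaCl, 0.01% Triton X-100. Mixed with inhibitor at various concentrations for 10 min at 37 °C before Suc-AAPF-AMC (listed at 40 μM), then fluorescence followed for 30 min. Rates were taken relative to a no-treatment control; IC50 is the concentration giving 50% inhibition.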"}, "[8]": {"molecular_target": "Neutrophil elastase (Homo sapiens, UniProt P08246)", "sequence (P08246 whole entry)": "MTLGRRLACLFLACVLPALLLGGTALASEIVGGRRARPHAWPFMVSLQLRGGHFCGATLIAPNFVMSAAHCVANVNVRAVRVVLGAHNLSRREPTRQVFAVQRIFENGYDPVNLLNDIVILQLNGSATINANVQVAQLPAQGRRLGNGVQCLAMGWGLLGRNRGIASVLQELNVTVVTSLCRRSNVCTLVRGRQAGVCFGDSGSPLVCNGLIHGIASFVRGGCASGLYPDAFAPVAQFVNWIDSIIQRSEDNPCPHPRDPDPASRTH", "experiment": "Inhibition of neutrophil elastase (unknown origin) using MeOSuc-AAVP-AMC as substrate preincubated for 10 mins followed by substrate addition measured for 30 mins by spectrophotometric analysis", "in_short": "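Purified commercial enzyme, mixed with inhibitor across a concentration range in 50 mM Tris-HCl pH 7.5, 1 M NaCl and held 10 min at 37 °C. MeOSuc-AAVP-AMC (30 μM) then added and fluorescence followed for 30 min. Rates expressed relative to untreated control. IC50 taken as the concentration giving 50% inhibition. AEBSF and leupeptin served as positive controls.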"}, "[9]": {"experiment": "Half life in rat at 100 mg/kg, iv administered as 0.5 hrs infusion by HPLC-MS method", "assay_type": "ADME, organism-based", "settings": "in vivo"}, "[10]": {"experiment": "Volume of distribution at steady state in human at 1 g administered as 3 hrs of infusion", "assay_type": "ADME, organism-based", "settings": "in vivo, iv, read-out: Vdss", "in_short": "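Healthy volunteers received 3 h infusions. Plasma concentrations were fit to a noncompartmental model to derive steady-state volume of distribution at the 1 g dose.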"}, "[11]": {"tested_on": "Klebsiella oxytoca", "experiment": "Inhibition of Klebsiella oxytoca KX1019 OXA-2 assessed as biapenem MIC at 4 ug/ml by broth microdilution method"}, "[12]": {"molecular_target": "Carbapenem-hydrolyzing beta-lactamase KPC (Klebsiella oxytoca) (UniProt Q848S6)", "experiment": "Inhibition of Klebsiella oxytoca KX1017 KPC-2 assessed as biapenem MIC at 4 ug/ml by broth microdilution method"}, "[13]": {"tested_on": "Klebsiella oxytoca", "experiment": "Inhibition of Klebsiella oxytoca KX1017 OXA-2 assessed as biapenem MIC at 4 ug/ml by broth microdilution method"}, "[14]": {"molecular_target": "T1, Beta-lactamase SHV-1 (Klebsiella pneumoniae) (UniProt P0AD64)", "T1 sequence (whole entry)": "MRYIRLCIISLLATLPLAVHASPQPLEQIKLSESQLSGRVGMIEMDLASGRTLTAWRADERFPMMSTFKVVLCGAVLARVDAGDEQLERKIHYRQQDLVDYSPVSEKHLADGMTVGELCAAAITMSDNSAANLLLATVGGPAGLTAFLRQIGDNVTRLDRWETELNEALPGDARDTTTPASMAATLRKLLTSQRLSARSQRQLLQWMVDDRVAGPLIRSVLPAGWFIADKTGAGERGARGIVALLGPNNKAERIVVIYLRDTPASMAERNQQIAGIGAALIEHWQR", "experiment": "Inhibition of Klebsiella pneumoniae KP1082 SHV-1 assessed as biapenem MIC at 4 ug/ml by broth microdilution method", "in_short": "as §1"}, "[15]": {"tested_on": "Klebsiella pneumoniae", "experiment": "Inhibition of Klebsiella pneumoniae KP1004 SHV-11 assessed as imipenem MIC at 4 ug/ml by broth microdilution method", "in_short": "as §1"}, "[16]": {"molecular_target": "T1, Beta-lactamase SHV-1 (Klebsiella pneumoniae)", "experiment": "Inhibition of Klebsiella pneumoniae KP1082 SHV-1 assessed as imipenem MIC at 4 ug/ml by broth microdilution method"}, "[17]": {"molecular_target": "T1, Beta-lactamase SHV-1 (Klebsiella pneumoniae)", "experiment": "Inhibition of Klebsiella pneumoniae KP1083 SHV-1 assessed as imipenem MIC at 4 ug/ml by broth microdilution method"}, "[18]": {"tested_on": "Klebsiella pneumoniae", "experiment": "In vivo inhibition of KPC in Klebsiella pneumoniae KP1074 in Swiss webster neutropenic mouse lung infection model assessed as meropenem deltalog10CFU in lung at 50 mg/kg, ip administered every 2 hrs starting at 2 hrs postinfection measured after 24 hrs", "assay_type": "functional"}, "[19]": {"molecular_target": "Carbapenem-hydrolyzing beta-lactamase KPC (Klebsiella oxytoca) (UniProt Q848S6)", "experiment": "Inhibition of Klebsiella oxytoca KX1017 KPC-2 assessed as ertapenem MIC at 4 ug/ml by broth microdilution method"}, "[20]": {"tested_on": "Klebsiella pneumoniae", "experiment": "Inhibition of Klebsiella pneumoniae KP1008 KPC-2 assessed as ertapenem MIC at 4 ug/ml by broth microdilution method", "in_short": "as §1"}, "[21]": {"tested_on": "Klebsiella pneumoniae", "experiment": "Inhibition of Klebsiella pneumoniae KP1087 SHV-11 assessed as imipenem MIC at 4 ug/ml by broth microdilution method", "in_short": "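CLSI broth microdilution (M07-A9) against clinical K. pneumoniae strain KP1087 (KPC-2, CTX-M-15, SHV-11, TEM-1); carbapenem MIC (μg/mL) read with the inhibitor held at a fixed 4 μg/mL, alongside carbapenem alone.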"}, "[22]": {"tested_on": "Klebsiella oxytoca", "experiment": "Inhibition of Klebsiella oxytoca KX1017 SHV-30 assessed as imipenem MIC at 4 ug/ml by broth microdilution method"}, "[23]": {"experiment": "Inhibition of Escherichia coli recombinant P99 assessed as substrate nitrocefin degradation preincubated for 10 mins followed by substrate addition measured every 10 secs for 10 mins by spectrophotometric analysis", "in_short": "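β-Lactamases purified from overexpressing recombinant E. coli. Enzyme preincubated with inhibitor at varying concentrations for 10 min at room temperature in 50 mM Na phosphate pH 7.0, 0.1 mg/mL BSA. Then 50 μM nitrocefin (final) added and cleavage read at 490 nm every 10 s for 10 min. Ki derived by the Waley method.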"}},
  "data": [
    {"compound": "O=C(O)C[C@@H]1CC[C@H](NC(=O)Cc2cccs2)B(O)O1", "note": "[VABORBACTAM]", "values": [
      {"measurement": "MIC", "setting": "[1]", "result": "< 0.06", "unit": "µg/mL"},
      {"measurement": "MIC", "setting": "[2]", "result": "< 0.06", "unit": "µg/mL"},
      {"measurement": "MIC", "setting": "[3]", "result": "< 0.06", "unit": "µg/mL"},
      {"measurement": "MIC", "setting": "[4]", "result": 1, "unit": "µg/mL"},
      {"measurement": "MIC", "setting": "[5]", "result": 0.5, "unit": "µg/mL"},
      {"measurement": "IC50", "setting": "[6]", "result": "> 1000", "unit": "µM"},
      {"measurement": "IC50", "setting": "[7]", "result": "> 1000", "unit": "µM"},
      {"measurement": "IC50", "setting": "[8]", "result": "> 1000", "unit": "µM"},
      {"measurement": "half-life", "setting": "[9]", "result": 25.2, "unit": "min"},
      {"measurement": "Vd", "setting": "[10]", "result": 21, "unit": "L"},
      {"measurement": "MIC", "setting": "[11]", "result": 0.25, "unit": "µg/mL"},
      {"measurement": "MIC", "setting": "[12]", "result": "< 0.06", "unit": "µg/mL"},
      {"measurement": "MIC", "setting": "[13]", "result": "< 0.06", "unit": "µg/mL"},
      {"measurement": "MIC", "setting": "[14]", "result": "< 0.06", "unit": "µg/mL"},
      {"measurement": "MIC", "setting": "[15]", "result": "≤ 0.06", "unit": "µg/mL"},
      {"measurement": "MIC", "setting": "[16]", "result": 0.13, "unit": "µg/mL"},
      {"measurement": "MIC", "setting": "[17]", "result": 0.13, "unit": "µg/mL"},
      {"measurement": "deltalog10CFU", "setting": "[18]", "result": -2.03},
      {"measurement": "MIC", "setting": "[19]", "result": 0.25, "unit": "µg/mL"},
      {"measurement": "MIC", "setting": "[20]", "result": "≤ 0.06", "unit": "µg/mL"},
      {"measurement": "MIC", "setting": "[21]", "result": 0.25, "unit": "µg/mL"},
      {"measurement": "MIC", "setting": "[22]", "result": 0.13, "unit": "µg/mL"},
      {"measurement": "Ki", "setting": "[23]", "result": 0.053, "unit": "µM"}
    ]}
  ]
}
